Among the data in ChEMBL document CHEMBL1649420, “Identifying chelators for metalloprotein inhibitors using a fragment-based approach” (J Med Chem, 2011) are inhibition and IC50 values, retold here.

SMILES strings stand for the structures.

For orientation: inhibition means the change of the read-out against control, counted positive when it falls. Broadly, the IC50 is the concentration at which inhibition is half-maximal.

Assay [1] addresses T1, Interstitial collagenase (Homo sapiens) (UniProt P03956).
T1 sequence (whole entry): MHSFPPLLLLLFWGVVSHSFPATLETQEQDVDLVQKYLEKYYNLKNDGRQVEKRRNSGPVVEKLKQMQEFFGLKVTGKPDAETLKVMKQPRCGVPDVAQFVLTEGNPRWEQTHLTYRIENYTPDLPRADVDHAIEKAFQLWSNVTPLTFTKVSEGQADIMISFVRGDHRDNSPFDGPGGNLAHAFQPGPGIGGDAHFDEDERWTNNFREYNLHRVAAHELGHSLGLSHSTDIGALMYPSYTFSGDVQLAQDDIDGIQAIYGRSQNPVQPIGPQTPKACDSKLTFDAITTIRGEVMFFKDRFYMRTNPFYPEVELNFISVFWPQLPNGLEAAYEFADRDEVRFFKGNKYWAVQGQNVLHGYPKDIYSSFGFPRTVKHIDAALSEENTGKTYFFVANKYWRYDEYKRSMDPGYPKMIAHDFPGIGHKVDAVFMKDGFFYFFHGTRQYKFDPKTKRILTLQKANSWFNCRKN
The conditions noted are these: at 1 mM.

In assay [2] the target is Neutrophil collagenase (Homo sapiens) (UniProt P22894). The conditions noted are these: at 1 mM.
Assay [3] has as its target T2, 72 kDa type IV collagenase (Homo sapiens, UniProt P08253). The conditions noted are these: at 1 mM.
Target sequence in this assay (P08253 110-660 limits assumed): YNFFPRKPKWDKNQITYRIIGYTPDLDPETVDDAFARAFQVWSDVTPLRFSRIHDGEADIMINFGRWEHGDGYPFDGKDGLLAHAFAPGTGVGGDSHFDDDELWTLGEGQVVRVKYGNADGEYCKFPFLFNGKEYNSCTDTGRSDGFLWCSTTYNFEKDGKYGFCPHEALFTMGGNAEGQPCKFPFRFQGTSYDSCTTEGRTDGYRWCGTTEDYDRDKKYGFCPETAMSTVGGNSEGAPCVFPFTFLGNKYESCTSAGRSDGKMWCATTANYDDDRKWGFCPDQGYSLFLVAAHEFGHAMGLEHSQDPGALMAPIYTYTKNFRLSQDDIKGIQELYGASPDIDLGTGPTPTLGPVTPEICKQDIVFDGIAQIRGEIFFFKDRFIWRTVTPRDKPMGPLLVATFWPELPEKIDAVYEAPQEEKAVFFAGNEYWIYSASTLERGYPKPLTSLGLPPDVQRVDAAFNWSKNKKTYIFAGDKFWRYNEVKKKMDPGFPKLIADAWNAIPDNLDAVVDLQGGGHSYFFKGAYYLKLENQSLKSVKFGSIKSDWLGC
Assay [4] has as its target T3, Nitric oxide synthase, inducible (Mus musculus) (UniProt P29477).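 Further: recombinant enzyme, activity read out colorimetrically after 40 min.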
T3 sequence (whole entry): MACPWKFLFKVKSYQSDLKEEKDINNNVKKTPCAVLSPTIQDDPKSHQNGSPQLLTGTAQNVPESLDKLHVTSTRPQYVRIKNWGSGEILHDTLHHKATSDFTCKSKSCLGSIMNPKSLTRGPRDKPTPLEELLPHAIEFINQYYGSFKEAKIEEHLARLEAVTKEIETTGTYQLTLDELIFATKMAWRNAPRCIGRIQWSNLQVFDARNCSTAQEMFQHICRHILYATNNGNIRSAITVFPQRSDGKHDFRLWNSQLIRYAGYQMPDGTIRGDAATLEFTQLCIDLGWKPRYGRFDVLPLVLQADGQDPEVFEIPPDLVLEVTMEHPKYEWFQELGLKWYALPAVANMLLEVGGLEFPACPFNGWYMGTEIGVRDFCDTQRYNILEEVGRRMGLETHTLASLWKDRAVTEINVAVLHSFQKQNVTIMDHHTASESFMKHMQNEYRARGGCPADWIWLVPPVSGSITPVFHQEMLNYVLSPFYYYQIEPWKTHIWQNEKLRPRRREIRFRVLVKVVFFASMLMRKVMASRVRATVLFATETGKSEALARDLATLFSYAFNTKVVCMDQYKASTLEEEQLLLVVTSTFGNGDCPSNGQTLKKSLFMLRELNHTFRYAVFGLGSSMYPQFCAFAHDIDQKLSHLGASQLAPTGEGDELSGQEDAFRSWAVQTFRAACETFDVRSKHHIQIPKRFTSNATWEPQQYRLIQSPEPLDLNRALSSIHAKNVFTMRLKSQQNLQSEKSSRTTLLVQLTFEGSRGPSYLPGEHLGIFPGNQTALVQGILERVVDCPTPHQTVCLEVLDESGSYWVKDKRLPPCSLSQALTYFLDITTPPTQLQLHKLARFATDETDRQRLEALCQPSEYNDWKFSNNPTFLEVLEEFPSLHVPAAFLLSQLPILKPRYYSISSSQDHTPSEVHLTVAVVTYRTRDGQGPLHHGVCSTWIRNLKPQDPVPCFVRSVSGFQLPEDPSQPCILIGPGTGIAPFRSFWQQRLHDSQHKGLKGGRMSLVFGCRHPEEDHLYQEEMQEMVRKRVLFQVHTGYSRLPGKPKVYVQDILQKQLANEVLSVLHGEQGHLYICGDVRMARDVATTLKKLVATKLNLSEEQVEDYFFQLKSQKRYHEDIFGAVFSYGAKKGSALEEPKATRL
The following applies: at 1 mM.

In assay [5] the target is T4, Tyrosinase (Agaricus bisporus) (UniProt O42713).
T4 sequence (whole entry): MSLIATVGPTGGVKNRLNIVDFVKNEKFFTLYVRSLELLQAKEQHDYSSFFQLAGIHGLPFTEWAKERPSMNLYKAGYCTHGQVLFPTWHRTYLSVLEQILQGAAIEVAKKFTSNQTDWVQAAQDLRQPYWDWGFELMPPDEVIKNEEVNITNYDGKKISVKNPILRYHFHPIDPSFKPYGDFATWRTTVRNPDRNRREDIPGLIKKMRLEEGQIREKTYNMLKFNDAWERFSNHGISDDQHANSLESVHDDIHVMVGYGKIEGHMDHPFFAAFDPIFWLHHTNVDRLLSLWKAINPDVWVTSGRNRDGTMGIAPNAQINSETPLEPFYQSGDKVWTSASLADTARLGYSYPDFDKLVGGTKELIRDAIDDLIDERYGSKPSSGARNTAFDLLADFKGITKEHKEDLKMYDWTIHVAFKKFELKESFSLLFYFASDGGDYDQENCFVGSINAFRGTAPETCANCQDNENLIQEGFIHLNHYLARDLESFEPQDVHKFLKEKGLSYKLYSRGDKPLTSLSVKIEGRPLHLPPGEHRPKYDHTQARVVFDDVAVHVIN
The following applies: at 1 mM.

Assay [6] deals with T2, 72 kDa type IV collagenase. As to the kind of experiment: Inhibition of human recombinant MMP2 after 30 mins. A digest of the protocol: (§1)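 Enzyme (1.16 U) preincubated 30 min at 37 °C with fragment in 50 mM HEPES, 10 mM CaCl2, 0.05% Brij-35, pH 7.5. Fluorogenic Mca peptide substrate (4 μM final) then added. Rate of fluorescence increase compared with no-inhibitor control (100%). Single-point 25 μM final for the 8-hydroxyquinoline sublibrary. IC50 fitted to dose-response curves from serial dilutions of DMSO stocks.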
Target sequence in this assay (P08253 whole entry): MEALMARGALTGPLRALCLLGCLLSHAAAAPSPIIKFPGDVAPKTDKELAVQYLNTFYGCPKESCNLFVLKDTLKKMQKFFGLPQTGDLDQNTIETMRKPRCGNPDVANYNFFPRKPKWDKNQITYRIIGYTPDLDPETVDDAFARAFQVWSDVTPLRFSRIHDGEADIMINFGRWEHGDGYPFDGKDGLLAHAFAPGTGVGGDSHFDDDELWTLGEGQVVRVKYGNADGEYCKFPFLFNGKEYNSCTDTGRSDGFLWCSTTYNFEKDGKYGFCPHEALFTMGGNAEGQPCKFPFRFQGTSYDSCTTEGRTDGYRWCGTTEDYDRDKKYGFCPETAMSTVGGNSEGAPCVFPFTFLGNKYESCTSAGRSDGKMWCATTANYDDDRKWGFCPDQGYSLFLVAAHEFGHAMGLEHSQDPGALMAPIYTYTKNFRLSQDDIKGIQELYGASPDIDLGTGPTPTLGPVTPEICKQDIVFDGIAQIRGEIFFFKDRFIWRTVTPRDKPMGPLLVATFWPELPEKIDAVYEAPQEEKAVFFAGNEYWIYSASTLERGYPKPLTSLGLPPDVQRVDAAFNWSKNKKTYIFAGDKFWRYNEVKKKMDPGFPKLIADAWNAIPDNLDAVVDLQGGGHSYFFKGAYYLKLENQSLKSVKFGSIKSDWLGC

The target in assay [7] is T5, Lethal factor (Bacillus anthracis) (UniProt P15917).
T5 sequence (whole entry): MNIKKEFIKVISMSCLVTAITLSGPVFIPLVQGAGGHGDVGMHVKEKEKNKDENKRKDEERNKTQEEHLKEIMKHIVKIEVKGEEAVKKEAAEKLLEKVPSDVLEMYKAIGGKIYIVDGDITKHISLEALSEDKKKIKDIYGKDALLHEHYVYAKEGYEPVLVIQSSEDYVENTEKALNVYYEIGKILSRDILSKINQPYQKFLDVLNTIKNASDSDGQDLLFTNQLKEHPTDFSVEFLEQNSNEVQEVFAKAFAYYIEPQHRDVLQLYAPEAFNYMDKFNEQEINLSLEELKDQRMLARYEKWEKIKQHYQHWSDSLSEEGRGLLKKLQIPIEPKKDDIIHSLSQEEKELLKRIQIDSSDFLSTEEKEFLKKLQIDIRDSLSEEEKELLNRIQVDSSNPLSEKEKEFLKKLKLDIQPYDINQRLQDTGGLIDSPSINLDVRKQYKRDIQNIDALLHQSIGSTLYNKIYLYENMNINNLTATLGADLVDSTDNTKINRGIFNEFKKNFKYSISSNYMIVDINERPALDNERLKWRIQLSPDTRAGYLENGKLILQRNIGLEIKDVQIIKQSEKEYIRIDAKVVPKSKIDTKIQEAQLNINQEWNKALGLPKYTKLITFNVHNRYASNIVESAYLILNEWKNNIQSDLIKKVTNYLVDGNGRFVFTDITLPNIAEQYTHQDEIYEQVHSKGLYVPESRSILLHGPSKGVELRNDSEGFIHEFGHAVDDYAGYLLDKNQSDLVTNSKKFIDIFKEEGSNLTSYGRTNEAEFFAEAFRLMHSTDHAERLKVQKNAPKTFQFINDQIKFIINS
The conditions noted are these: at 1 mM.

In assay [8] the target is Stromelysin-1 (Homo sapiens) (UniProt P08254). The conditions noted are these: at 1 mM.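 Further: recombinant enzyme, inhibition read after a 30 min incubation.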
Assay [9] addresses T2, 72 kDa type IV collagenase. As to the kind of experiment: Inhibition of human recombinant MMP2 at 25 uM after 30 mins. In short, it runs like this: as §1
Target sequence in this assay (P08253 110-660 limits assumed): as the sequence (P08253 110-660 limits assumed) above
The target of a further assay is T6, Tyrosinase (Agaricus bisporus, UniProt O42713).
T6 sequence (O42713 whole entry): T4 sequence (whole entry)
As to the kind of experiment: Inhibition of mushroom tyrosinase after 10 mins.

Assay [10] addresses T7, Polyunsaturated fatty acid 5-lipoxygenase (Homo sapiens) (UniProt P09917).
T7 sequence (whole entry): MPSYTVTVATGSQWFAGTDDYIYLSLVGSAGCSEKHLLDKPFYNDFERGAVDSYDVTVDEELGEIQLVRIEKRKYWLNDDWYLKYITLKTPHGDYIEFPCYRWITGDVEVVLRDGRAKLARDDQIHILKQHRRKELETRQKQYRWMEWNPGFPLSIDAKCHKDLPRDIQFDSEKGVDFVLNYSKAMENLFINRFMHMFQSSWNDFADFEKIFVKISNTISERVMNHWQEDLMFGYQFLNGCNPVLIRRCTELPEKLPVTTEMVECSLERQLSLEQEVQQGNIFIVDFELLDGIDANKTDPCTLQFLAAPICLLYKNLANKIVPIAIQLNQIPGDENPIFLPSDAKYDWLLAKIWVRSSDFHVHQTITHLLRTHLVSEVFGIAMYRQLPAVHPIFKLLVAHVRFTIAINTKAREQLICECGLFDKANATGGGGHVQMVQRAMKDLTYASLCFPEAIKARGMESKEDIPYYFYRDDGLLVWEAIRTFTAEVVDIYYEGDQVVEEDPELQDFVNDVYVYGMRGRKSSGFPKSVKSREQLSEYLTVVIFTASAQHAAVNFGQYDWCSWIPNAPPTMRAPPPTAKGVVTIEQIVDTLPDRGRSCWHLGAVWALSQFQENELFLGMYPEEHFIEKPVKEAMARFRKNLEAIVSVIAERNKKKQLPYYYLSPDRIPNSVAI
Nature of the assay: Inhibition of human recombinant 5-lipoxygenase at 1 mM after 10 mins by fluorescence assay.

The target of assay [11] is Matrix metalloproteinase-9 (Homo sapiens) (UniProt P14780). The following applies: at 1 mM.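 Further: recombinant human MMP9, activity read after 30 min.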
The target of assay [12] is T8, Polyunsaturated fatty acid 5-lipoxygenase (Homo sapiens, UniProt P09917).
T8 sequence (P09917 whole entry): T7 sequence (whole entry)
As to the kind of experiment: Inhibition of human recombinant 5-lipoxygenase after 10 mins by fluorescence assay.

Chain of Neutrophil collagenase (Homo sapiens) (P22894 101-467 limits assumed): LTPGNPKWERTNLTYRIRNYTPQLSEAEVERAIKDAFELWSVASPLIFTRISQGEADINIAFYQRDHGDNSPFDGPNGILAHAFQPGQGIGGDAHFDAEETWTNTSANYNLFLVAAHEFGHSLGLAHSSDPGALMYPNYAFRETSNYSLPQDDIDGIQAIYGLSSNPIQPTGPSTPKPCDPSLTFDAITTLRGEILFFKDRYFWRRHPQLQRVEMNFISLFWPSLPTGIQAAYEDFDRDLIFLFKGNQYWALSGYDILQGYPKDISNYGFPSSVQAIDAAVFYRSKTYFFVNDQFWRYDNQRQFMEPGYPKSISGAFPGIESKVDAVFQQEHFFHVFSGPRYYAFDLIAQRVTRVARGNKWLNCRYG
Chain of Matrix metalloproteinase-9 (Homo sapiens) (P14780 whole entry): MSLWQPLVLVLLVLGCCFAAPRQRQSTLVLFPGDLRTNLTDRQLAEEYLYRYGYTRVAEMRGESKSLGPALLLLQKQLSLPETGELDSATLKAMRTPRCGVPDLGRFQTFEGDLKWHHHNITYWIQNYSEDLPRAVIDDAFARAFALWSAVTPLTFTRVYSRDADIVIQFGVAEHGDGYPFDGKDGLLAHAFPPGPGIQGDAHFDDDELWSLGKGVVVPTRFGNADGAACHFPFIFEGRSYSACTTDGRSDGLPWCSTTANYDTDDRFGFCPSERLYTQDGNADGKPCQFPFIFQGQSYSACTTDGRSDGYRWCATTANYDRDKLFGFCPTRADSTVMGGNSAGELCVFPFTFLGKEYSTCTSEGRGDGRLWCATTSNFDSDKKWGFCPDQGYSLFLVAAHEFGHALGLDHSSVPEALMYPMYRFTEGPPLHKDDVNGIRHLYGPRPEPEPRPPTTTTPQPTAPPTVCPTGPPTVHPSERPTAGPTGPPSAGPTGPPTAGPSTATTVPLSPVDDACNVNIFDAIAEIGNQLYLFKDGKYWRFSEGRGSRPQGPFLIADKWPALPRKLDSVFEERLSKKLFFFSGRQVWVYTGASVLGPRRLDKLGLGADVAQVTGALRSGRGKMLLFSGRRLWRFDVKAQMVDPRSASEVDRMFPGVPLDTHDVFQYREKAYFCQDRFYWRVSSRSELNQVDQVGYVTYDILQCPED
Chain of Stromelysin-1 (Homo sapiens) (P08254 100-477 limits assumed): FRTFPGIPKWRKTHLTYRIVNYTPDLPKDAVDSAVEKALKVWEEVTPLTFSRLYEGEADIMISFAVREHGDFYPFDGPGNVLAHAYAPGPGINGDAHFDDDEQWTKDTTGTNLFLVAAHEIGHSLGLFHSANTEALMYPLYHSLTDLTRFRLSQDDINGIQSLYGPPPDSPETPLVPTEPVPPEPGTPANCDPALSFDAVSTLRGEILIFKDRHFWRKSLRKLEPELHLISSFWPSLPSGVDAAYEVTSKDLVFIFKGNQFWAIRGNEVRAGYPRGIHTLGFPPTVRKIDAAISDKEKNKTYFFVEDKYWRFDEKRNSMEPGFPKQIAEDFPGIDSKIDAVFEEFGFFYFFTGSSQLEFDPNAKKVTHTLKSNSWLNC

As for `CC(=O)NO` [ACETOHYDROXAMIC ACID], the inhibition in assay [1] is 10%; in assay [2] it was 5%; in assay [3], 4%; in assay [4], 4%; in assay [5], -2%; in assay [7], 25%. Also, the inhibition in [8] came out at 5%. The IC50 in [6] worked out at 15000 µM.

Turning to `O=S(=O)(Nc1ccc(O)c2ncccc12)c1ccccc1`, the IC50 in assay [6] amounted to 8.8 µM. Moreover, the inhibition in [9] was greater than 65%.

On to `O=S(=O)(Nc1ccc2cccnc2c1O)c1ccccc1`, for which the IC50 in assay [6] amounted to 5.6 µM. Further, the inhibition in assay [9] was greater than 65%.

For `O=c1[nH]ccc(=S)[nH]1`, in [6], the IC50 was determined as 121 µM.

Consider `O=S(=O)(Nc1ccc2cccnc2c1O)c1ccc(-c2ccccc2)cc1`, for which the IC50 in assay [6] stood at 3.9 µM. Further, in assay [9], the inhibition was greater than 65%.

On Tyrosinase, `O=C(O)c1cccc(=O)[nH]1` gave an IC50 of 159 µM.

`Oc1cccc2cccnc12` [OXYQUINOLINE]: the inhibition in assay [1] came out at 77%; in [10] it was 61%; in assay [2], 92%; in assay [3], 94%; in [4] it was 8%; in assay [7] it was 56%. For the same compound, the inhibition in [11] came to 78%; in [8] it was 83%. The IC50 in assay [6] was 130 µM.

In the case of `O=S(=O)(Nc1ccc(O)c2ncccc12)c1cccs1`, the IC50 in [6] turned out to be 8.4 µM. In addition, the inhibition in [9] is greater than 65%.

With `O=S(=O)(Nc1ccc(O)c2ncccc12)c1ccc(F)cc1`, in assay [6], the IC50 came out at 7.2 µM. For the same compound, the inhibition in assay [9] was greater than 65%.

For the compound `Nc1cccc(C(=O)O)c1O`, the inhibition in [1] came to 69%; in [10], 72%; in assay [2] it was 67%; in assay [3] it was 70%; in assay [4], 18%; in assay [7], 90%. Moreover, the inhibition in [11] is 59%; in [8], 72%. Besides, the IC50 in [6] amounted to 389 µM.

In the case of `O=S(=O)(Nc1ccc2cccnc2c1O)c1ccc(F)cc1`, the IC50 in [6] was determined as 3 µM. Also, the inhibition in assay [9] was greater than 65%.

With `Cc1occc(=S)c1O`, the inhibition in assay [1] came to 98%; in assay [10] it was 91%; in assay [2], 101%; in [3] it was 100%; in assay [5], 102%; in assay [7] it was 96%. Moreover, the results for the inhibition in assay [11] and in [8] were 100% and 98%, respectively. For the same compound, the IC50 is 11 µM in [12] and 3.8 µM against Tyrosinase.

Take `O=S(=O)(Nc1ccc(O)c2ncccc12)c1ccc(-c2ccccc2)cc1`: the IC50 in [6] is 10.8 µM. For the same compound, the inhibition in assay [9] is greater than 65%.

As for `O=S(=O)(Nc1ccc2cccnc2c1O)c1cccs1`, the IC50 in assay [6] turned out to be 4.3 µM. Besides, the inhibition in [9] was greater than 65%.

For `O=C(O)c1cc(O)ccc1O` [GENTISIC ACID], the inhibition in assay [1] is 13%; in [10], 86%; in [2] it was 1%; in assay [3], 0%; in [4], 24%; in assay [5], 96%. Moreover, the inhibition was 40% in assay [11] and -3% in assay [8]. Moreover, the IC50 in [12] was 75 µM.
